This note sets out measurements from article PMC3116947 (Journal of Molecular Recognition, 2010).

The target in test [1] is E171A mutant of cSH3 domain (cSH3_E171A) of Grb2 (Homo sapiens, UniProt P62993, E171A). In words: ITC binding of G1 and G2 peptides to cSH3_E171A. Particulars: SD. The essentials: (§1)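 Human Grb2 cSH3 domain (wildtype or point mutant) expressed in E. coli Rosetta2(DE3), purified by Ni-NTA and size-exclusion chromatography. 12-mer human Gab1 peptides, concentration measured gravimetrically. ITC at 25 °C in 50 mM Tris pH 8.0, 200 mM NaCl, 1 mM EDTA, 5 mM β-mercaptoethanol: 25 injections of 2–8 mM peptide into 50–200 µM cSH3. Kd from one-site non-linear least-squares fit; 3–4 independent runs, SD.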
E171A mutant of cSH3 domain (cSH3_E171A) of Grb2, sequence (P62993 156-215 E171A limits assumed): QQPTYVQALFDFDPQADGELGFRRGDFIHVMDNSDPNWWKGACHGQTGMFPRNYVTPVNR

The target in test [2] is E174A mutant of cSH3 domain (cSH3_E174A) of Grb2 (Homo sapiens, UniProt P62993, E174A). Put plainly: ITC binding of G1 and G2 peptides to cSH3_E174A. In short, it runs like this: as §1
E174A mutant of cSH3 domain (cSH3_E174A) of Grb2, sequence (P62993 156-215 E174A limits assumed): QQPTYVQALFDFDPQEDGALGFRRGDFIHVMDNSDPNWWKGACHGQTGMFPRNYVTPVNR
Test [3] deals with D187A mutant of cSH3 domain (cSH3_D187A) of Grb2 (Homo sapiens, UniProt P62993, D187A). In words: ITC binding of G1 and G2 peptides to cSH3_D187A. Particulars: SD. The essentials:
as §1

Test [4] concerns the target D190A mutant of cSH3 domain (cSH3_D190A) of Grb2 (Homo sapiens, UniProt P62993, D190A). In words: ITC binding of G1 and G2 peptides to cSH3_D190A. To be noted: SD. The essentials:
as §1

Test [5] concerns the target cSH3 domain of Grb2 (Homo sapiens, UniProt P62993). In words: ITC binding of Gab1-derived peptides to wildtype cSH3 domain of Grb2. To be noted: binding affinity (Kd), 50 mM Tris, pH 8.0, 25 °C (Figure 3a).

Ends that are not written are not given here.

D187A mutant of cSH3 domain (cSH3_D187A) of Grb2, sequence (P62993 156-215 D187A limits assumed): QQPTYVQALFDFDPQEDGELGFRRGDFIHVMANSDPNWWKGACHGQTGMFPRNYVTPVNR
D190A mutant of cSH3 domain (cSH3_D190A) of Grb2, sequence (P62993 156-215 D190A limits assumed): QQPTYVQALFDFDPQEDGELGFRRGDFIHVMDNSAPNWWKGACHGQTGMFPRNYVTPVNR
cSH3 domain of Grb2, sequence (P62993 156-215 limits assumed): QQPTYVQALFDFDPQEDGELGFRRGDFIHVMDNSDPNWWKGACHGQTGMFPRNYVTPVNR

For the sequence PPPVDRNLKPDR [Peptide G2], the equilibrium dissociation constant (Kd) – broadly, the constant that tells how readily two partners part at equilibrium – is 158 ± 1 µM in test [1], greater than 1 mM in test [2], 182 ± 3 µM in test [3] and 77 ± 6 µM in test [4].
As for DIPPPRPPKPHP [Peptide G1], the Kd in test [5] (in the absence of NaCl) is roughly 50 µM; in test [5] (in the presence of 500 mM NaCl) it was roughly 200 µM; in test [1], 444 ± 55 µM; in test [2], greater than 1 mM; in test [3], 171 ± 8 µM; in test [4] it was 177 ± 17 µM.
